The list is not random: actives were taken first. Their share in the collection is about 4.7%.
VIM-2 inhibitor: inhibitors of Pseudomonas aeruginosa VIM-2 metallo-beta-lactamase | purified VIM-2, nitrocefin hydrolysis, epi-absorbance fluorescence | 290,000 compounds, 0.89% hits | inhibition, % at 5.6 µM;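 active means inhibition above the mean of all tested compounds plus 3 SD, cutoff set per screening run, cut at about 7.5% in these data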;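 further: red hydrolysis product quenches plate fluorescence so inhibitors raise well fluorescence; 0% = enzyme with DMSO and 100% = DMSO without enzyme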
IMP-1 inhibitor: inhibitors of Pseudomonas aeruginosa IMP-1 metallo-beta-lactamase | purified IMP-1, nitrocefin hydrolysis, epi-absorbance fluorescence | inhibition, % at 5.6 µM | 290,000 compounds, 0.45% hits;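 active means inhibition above the mean plus 3 SD of all compounds in the same screening run, cut at about 4.5% in these data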;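 further: 0% = IMP-1 with DMSO and 100% = DMSO wells lacking enzyme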
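System: purified recombinant IMP-1 beta-lactamase. Medium: Zinc- and detergent-supplemented HEPES buffer, pH 7.1. Compound: one 5.6 µM dose […]. Schedule: 15 min preincubation plus 25 min reaction at 25 °C. Technique: Epi-absorbance fluorescence, 480 nm excitation, 530 nm emission.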
aSyn 5UTR inh: MLPCN primary screen, SNCA 5' untranslated region; AID 1813; inhibition, % (tested at 7.5 µM); alpha-synuclein 5'UTR reporter, inhibitor activity; 300,000 compounds, 0.82% hits; in the data active means inhibition above about 60%;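 further: H4 neuroglioblastoma cells stably carrying SNCA 5'UTR luciferase fusion; 0% = DMSO wells and 100% = positive control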
Mdm2-MdmX inh: human Mdm2/MdmX binding inhibition; O15151+Q00987; 330,000 compounds, 3% hits; SaOS-2 split-luciferase Mdm2/MdmX complementation, luminescence; inhibition, % at 8 µM;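 active means inhibition of at least 50% at 8 µM in the primary screen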
Target sequence (O15151 whole entry, looked up): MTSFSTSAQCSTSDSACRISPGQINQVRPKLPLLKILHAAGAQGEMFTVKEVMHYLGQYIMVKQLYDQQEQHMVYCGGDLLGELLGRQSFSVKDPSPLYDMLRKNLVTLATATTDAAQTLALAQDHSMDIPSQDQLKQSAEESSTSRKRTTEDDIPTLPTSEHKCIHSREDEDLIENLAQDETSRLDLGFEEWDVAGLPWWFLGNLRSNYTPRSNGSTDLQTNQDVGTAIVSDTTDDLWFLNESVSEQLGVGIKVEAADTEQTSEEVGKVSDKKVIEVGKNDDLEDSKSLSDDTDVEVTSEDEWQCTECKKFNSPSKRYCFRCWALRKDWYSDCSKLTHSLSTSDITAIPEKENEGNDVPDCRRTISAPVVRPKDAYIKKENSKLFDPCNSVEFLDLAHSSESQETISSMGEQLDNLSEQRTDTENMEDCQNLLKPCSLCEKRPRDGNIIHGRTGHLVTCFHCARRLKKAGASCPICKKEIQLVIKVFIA
Target sequence (Q00987 whole entry, looked up): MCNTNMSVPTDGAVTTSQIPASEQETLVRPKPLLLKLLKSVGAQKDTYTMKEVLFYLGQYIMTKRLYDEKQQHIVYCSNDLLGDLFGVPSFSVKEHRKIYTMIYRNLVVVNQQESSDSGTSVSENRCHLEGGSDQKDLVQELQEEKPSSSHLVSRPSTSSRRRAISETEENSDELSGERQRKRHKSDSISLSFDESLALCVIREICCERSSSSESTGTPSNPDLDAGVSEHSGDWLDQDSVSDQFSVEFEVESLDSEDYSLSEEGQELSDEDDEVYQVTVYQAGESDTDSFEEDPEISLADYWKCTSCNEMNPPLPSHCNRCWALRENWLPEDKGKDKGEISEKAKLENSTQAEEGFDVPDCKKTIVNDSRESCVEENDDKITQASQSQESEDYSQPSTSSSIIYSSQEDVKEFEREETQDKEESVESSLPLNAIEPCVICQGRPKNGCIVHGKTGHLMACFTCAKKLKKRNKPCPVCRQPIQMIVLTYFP
697 NFkB inh: inhibitors of the PMA/ionomycin-induced NF-kB reporter in 697 B cells; 330,000 compounds, 0.33% hits; inhibition, % at 4 µM; 697 B-cell NF-kB luciferase reporter, 16 h; in the data active means inhibition above about 35%
Jurkat NFkB inh: lowers PMA/ionomycin-induced NF-kB signal in Jurkat cells; AID 435003; PMA/ionomycin-induced NF-kB luciferase reporter, luminescence; 330,000 compounds, 0.53% hits; inhibition, % at 4 µM; in the data active means inhibition above about 50%
Jurkat NFkB conf: lowers PMA/ionomycin-induced NF-kB signal in Jurkat cells. shares compounds with Jurkat NFkB inh. Jurkat NF-kB luciferase, 16 h. inhibition, % at 4 µM. 2,700 compounds, 27% hits. AID 435020;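 active means inhibition reaching about 45% at 4 µM in either replicate, limit read from the data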;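 further: plate controls were PMA/ionomycin stimulated DMSO wells for no effect and unstimulated DMSO wells for full effect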
An asterisk follows results filed as active; · = no result shown.

SMILES	VIM-2 inhibitor	IMP-1 inhibitor	aSyn 5UTR inh	Mdm2-MdmX inh	697 NFkB inh	Jurkat NFkB inh	Jurkat NFkB conf
Cc1cc(NC(=O)Cn2cnc3sc(C)c(C)c3c2=O)no1	·	·	·	5.4	11.8	-2.4	·
C=CCC(=O)N1CCCC(CO)(Cc2ccc(F)cc2F)C1 (stereo unspecified)	-2.2	-2.3	-0.4	-10.7	-42.3	-17.6	·
COc1cc(/C=C2\SC(N3CCC(C)CC3)=NC2=O)ccc1O	-0.4	-1.8	-2.1	48.2	34.3	60.5*	18.9
O=C(Nc1ccc2c(c1)CCC2)c1ccccc1Br	-3.4	-0.9	-128.6	-187.9	-209.2	-176.4	-102.8
CCOC(=O)c1c(C)[nH]c(C(=O)OCC(=O)c2ccccc2)c1C	·	·	-99.0	-130.2	-220.5	-193.4	-151.2
Cn1c(=O)c2c(nc(NNC(=O)C(F)(F)F)n2C)n(C)c1=O	-3.4	-4.2	-11.7	3.8	2.0	-9.3	·
CCc1ccc(C(=O)COC(=O)c2n[nH]c3ccccc23)cc1	-1.7	-1.9	-129.3	13.2	-37.3	-28.4	·
COc1ccc(-n2ncc3c(NC(C)C)ncnc32)cc1	-1.6	-1.9	-49.8	-57.7	-242.3	-175.7	-124.1
CN(C)c1ccc(/C=C2\SC(N3CCCCC3)=NC2=O)cc1	3.2	0.8	36.2	30.2	-109.7	8.8	·
CN1/C(=C\C(=O)c2cccc([N+](=O)[O-])c2)Sc2ccccc21	-0.4	-3.8	-83.4	-52.5	-101.0	-174.8	-0.6
CCn1cnc2c(Nc3cc(F)cc(F)c3)nc(C#N)nc21	·	·	·	-31.9	-81.5	-39.9	·
C=CCn1c(Oc2cc(C)ccc2C)nc2c1c(=O)n(C)c(=O)n2C	-2.3	-2.6	23.9	13.7	-10.8	53.6*	15.8
CC(=O)Nc1cccc(-c2csc(Nc3ncccn3)n2)c1	-1.6	-3.8	-169.8	·	·	·	·
CCCOc1ccc(C=Nc2ccc(OC)c(S(=O)(=O)N3CCOCC3)c2)c(O)c1	·	·	·	19.9	14.1	11.3	·
Cc1cccc(NNC(N)=S)c1C	0.3	-2.2	2.3	-8.0	23.8	-3.3	·
COC(=O)COc1ccc(S(=O)(=O)Nc2ccccc2C(=O)OC)cc1	-0.4	-0.1	-6.4	8.1	15.7	19.4	·
O=C(NC(=S)Nc1ccccn1)c1ccc([N+](=O)[O-])cc1	-1.5	-2.1	-118.9	-57.7	-94.1	-42.3	·
O=C(NCc1cc([N+](=O)[O-])ccc1O)c1cc(-c2ccncc2)nc2ccccc12	-2.9	-3.6	11.8	21.0	10.8	10.1	·
Cc1csc2ncnc(NC3CCN(Cc4ccccc4)CC3)c12	0.0	-1.1	-19.6	11.1	-5.4	68.2*	58.0*
COc1ccccc1NC(CC(=O)c1ccccc1)C(=O)OCC(=O)c1ccc(Br)cc1 (stereo unspecified)	1.1	0.3	-130.0	-13.7	-185.5	-163.0	-60.0
COc1ccc(NC(=S)NN(C)C(=S)Nc2ccc(OC)cc2)cc1	-3.6	-0.9	23.3	43.9	-49.0	65.5*	-2.0
O=C(c1ccco1)N1CCN(CC(O)COc2ccc3oc4ccccc4c3c2)CC1 (stereo unspecified)	1.6	-1.1	23.7	10.2	-15.4	7.6	·
COc1ccc(C(=O)NCC(=O)N/N=C/c2cn(C)c3ccccc23)cc1OC	-0.1	-1.6	·	-14.6	9.8	15.2	·
Cn1c(N)c(C(=O)Nc2ccc3ccccc3c2)sc1=S	0.3	0.0	-186.2	-32.4	-111.8	-163.5	-26.1
COc1ccc(C(=O)NCCSc2ccccc2)cc1	-2.9	-3.6	19.9	-104.8	-204.0	-212.4	-98.6
SMILES	VIM-2 inhibitor	IMP-1 inhibitor	aSyn 5UTR inh	Mdm2-MdmX inh	697 NFkB inh	Jurkat NFkB inh	Jurkat NFkB conf
CCOP(=O)(c1ccc(N(C)C)cc1)C(O)c1ccc(OC)cc1 (stereo unspecified)	-1.4	-3.0	-7.3	8.2	10.4	-4.4	·
CCC1=Nc2cc(C(=O)NCc3cccnc3)ccc2Sc2ccc(C)cc21	-4.0	-2.0	19.6	43.0	-21.1	56.4*	19.5
CC1=Nc2ccccc2/C1=C\c1sc(Nc2ccc(C)cc2)nc1O	-2.0	-1.5	-4.9	37.0	-22.2	52.8*	61.5*
CC(C)(C)c1ccc(/C=C/C(=O)Nc2nncs2)cc1	-2.8	-3.5	-87.9	-53.6	-11.5	-170.9	-112.7
CC(=O)c1cc2c(cc1NC(=O)c1cc(C)nn1-c1ccccc1)OCO2	-2.9	-2.6	2.4	49.5	-63.0	55.2*	24.4
O=C(Nc1ccc(Br)cc1)NC1CCCCCCC1	-0.4	-1.5	-48.7	23.9	-218.9	-178.7	-81.4
O=C(NC1CCN(Cc2ccccc2)CC1)c1ccc(S(=O)(=O)NCc2ccco2)cc1	-1.4	-1.8	15.0	1.6	-33.5	51.3*	10.0
CC(SC1=NCCS1)C(=O)Nc1nnc(-c2ccc(F)cc2)s1 (stereo unspecified)	-4.6	-5.6	-52.8	-18.7	-1.8	5.8	·
O=C(Cn1c(=O)oc2ccccc21)NC(=O)NCc1ccccc1	-2.1	-1.9	13.2	18.0	14.3	13.1	·
C=CCNc1ncnc2c1cnn2-c1ccc(Cl)cc1	-2.2	-2.9	-58.2	-247.8	-223.1	-157.3	-142.8
Cc1ccc(S(=O)(=O)N2CCCCC2CCNC(=O)C(=O)NCCc2ccco2)cc1 (stereo unspecified)	·	·	-101.8	49.8	-14.9	60.4*	25.2
COc1cc(OC)cc(C(=O)NC(=S)NNC(=O)[C@H]2C[C@@H]2c2ccccc2)c1	-4.2	-4.0	12.8	-2.7	-4.9	-0.8	·
Cc1cccc(OCCNC(=O)c2ccc(Cl)c(S(=O)(=O)NCc3cccnc3)c2)c1	·	·	·	42.0	-27.6	66.2*	39.6
CC(=O)C(C)Oc1ccc2c3c(c(=O)oc2c1)CCCC3 (stereo unspecified)	3.0	-5.0	-79.1	-19.4	-28.7	-26.8	·
Cc1ccnc(NC(=O)CNC(=O)c2cccs2)c1	·	·	-0.3	15.7	12.6	-5.9	·
COc1ccc(C2=CC(=O)C[C@H](c3ccc(OC)c(OC)c3)C2)cc1	·	·	·	32.2	-6.1	19.7	·
Cc1cc(C)c(C(=O)COC(=O)c2c(C)noc2C)cc1C	·	·	·	-3.8	-8.3	0.4	·
Cc1cc(C(=O)Nc2sc3c(c2C#N)CCCCC3)cs1	0.1	-0.6	-94.1	-66.6	-178.6	-186.3	-104.9
O=[N+]([O-])c1ccc(N2CCN(c3cccc(Cl)c3)CC2)nc1	-2.5	-4.0	-44.6	18.3	4.6	61.3*	15.4
COc1cc(CN2CCN(C(=O)c3cccc4ccccc34)CC2)cc(OC)c1O	-2.2	-7.1	-16.8	9.8	21.4	2.7	·
